Test results from ChEMBL document CHEMBL3046793, “Fungicidal property of Curcuma longa L. rhizome-derived curcumin against phytopathogenic fungi in a greenhouse” (2003).

What was measured:
Assay type in all cases: functional
[1] = system: Blumeria graminis; experiment: Fungicidal activity against Blumeria graminis infected first-leaf stage of barley plant at 500 mg/l applied as spray under green house conditions relative to control
[2] = system: Puccinia recondita; experiment: Fungicidal activity against Puccinia recondita infected first leaf stage of wheat plant at 500 mg/l applied as spray after 10 days under green house conditions relative to control
In short: (§1)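 Whole-plant greenhouse spray assay: sample dissolved in DMSO, diluted in water with Tween 20 (250 µg/mL), 50 mL sprayed over two pots; plants held 1 day before inoculation with P. recondita; controls got Tween 20 solution. Control value = (untreated − treated disease area)/untreated × 100; three replicates.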

[3] = system: Puccinia recondita; experiment: Fungicidal activity against Puccinia recondita infected first leaf stage of wheat plant at 1000 mg/l applied as spray after 10 days under green house conditions relative to control; in short: as §1
[4] = system: Phytophthora infestans; experiment: Fungicidal activity against Phytophthora infestans infected second leaf-stage of tomato plant at 500 mg/l applied as spray after 4 days under green house conditions relative to control
[5] = system: Phytophthora infestans; experiment: Fungicidal activity against Phytophthora infestans infected second leaf-stage of tomato plant at 1000 mg/l applied as spray after 4 days under green house conditions relative to control
[6] = system: Botrytis cinerea; experiment: Fungicidal activity against Botryotinia fuckeliana infected first-leaf stage of cucumber plant at 500 mg/l applied as spray after 4 to 5 days under green house conditions relative to control
[7] = system: Botrytis cinerea; experiment: Fungicidal activity against Botryotinia fuckeliana infected first-leaf stage of cucumber plant at 1000 mg/l applied as spray after 4 to 5 days under green house conditions relative to control
[8] = system: Rhizoctonia solani; experiment: Fungicidal activity against Rhizoctonia solani infected in third leaf stage of rice plant at 1000 mg/l applied as spray after 5 days under green house conditions relative to control
In short: (§2)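 Rice at third leaf (three plants/pot) sprayed with sample in DMSO/Tween 20 (250 µg/mL) water; after 1 day inoculated by injecting at plant base R. solani inoculum (7-day wheat bran culture at 25 °C, macerated 500 g/L water). Held 5 days in lit chamber at 28 °C. Control value from diseased area against Tween-sprayed controls; triplicate.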

[9] = system: Rhizoctonia solani; experiment: Fungicidal activity against Rhizoctonia solani infected in third leaf stage of rice plant at 500 mg/l applied as spray after 5 days under green house conditions relative to control
[10] = system: Pyricularia grisea; experiment: Fungicidal activity against Magnaporthe grisea infected second leaf stage of rice plant at 500 mg/l applied as spray after 5 days under green house conditions relative to control
In short: (§3)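 Rice at second leaf (three plants/pot) sprayed with sample (DMSO, diluted in water with 250 µg/mL Tween 20), greenhouse 1 day. Inoculated with conidia (1 × 10^6 spores/mL), 24 h at 25 °C and 100% RH, then 5 days lit at 26 ± 2 °C and 85% RH. Severity scored; control value from diseased area against Tween-sprayed controls; triplicate.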

[11] = system: Pyricularia grisea; experiment: Fungicidal activity against Magnaporthe grisea infected second leaf stage of rice plant at 1000 mg/l applied as spray after 5 days under green house conditions relative to control; in short: as §3
[12] = system: Blumeria graminis; experiment: Fungicidal activity against Blumeria graminis infected first-leaf stage of barley plant at 1000 mg/l applied as spray under green house conditions relative to control
In short: (§4)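 Barley at fully expanded first leaf (four plants/pot) sprayed with test material (DMSO stock diluted in water with Tween 20 at 250 µg/mL), greenhouse 1 day, then dusted with E. graminis conidia from infected barley (8 treated pots per source pot). Controls got Tween 20 solution. Control value = (untreated − treated disease area)/untreated × 100; triplicate.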

[13] = system: Botrytis cinerea; experiment: Fungicidal activity against Botryotinia fuckeliana infected first-leaf stage of cucumber plant at 50 mg/l applied as spray after 4 to 5 days under green house conditions relative to control
[14] = system: Puccinia recondita; experiment: Fungicidal activity against Puccinia recondita infected first leaf stage of wheat plant at 50 mg/l applied as spray after 10 days under green house conditions relative to control
[15] = system: Phytophthora infestans; experiment: Fungicidal activity against Phytophthora infestans infected second leaf-stage of tomato plant at 50 mg/l applied as spray after 4 days under green house conditions relative to control
[16] = system: Rhizoctonia solani; experiment: Fungicidal activity against Rhizoctonia solani infected in third leaf stage of rice plant at 50 mg/l applied as spray after 5 days under green house conditions relative to control
[17] = system: Pyricularia grisea; experiment: Fungicidal activity against Magnaporthe grisea infected second leaf stage of rice plant at 50 mg/l applied as spray after 5 days under green house conditions relative to control
[18] = system: Blumeria graminis; experiment: Fungicidal activity against Blumeria graminis infected first-leaf stage of barley plant at 50 mg/l applied as spray under green house conditions relative to control
[19] = system: Botrytis cinerea; experiment: Fungicidal activity against Botryotinia fuckeliana infected first-leaf stage of cucumber plant at 125 mg/l applied as spray after 4 to 5 days under green house conditions relative to control
In short: (§5)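 Cucumber at first leaf (one plant/pot) sprayed with sample in DMSO/Tween 20 (250 µg/mL) water; controls Tween 20 solution. After 1 day, leaf-sprayed with B. cinerea conidia (1 × 10^6 spores/mL; 15-day PDA culture, 20 °C), held 4-5 days at 20 °C. Control value calculated from diseased area against untreated plants; three replicates.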

[20] = system: Puccinia recondita; experiment: Fungicidal activity against Puccinia recondita infected first leaf stage of wheat plant at 125 mg/l applied as spray after 10 days under green house conditions relative to control; in short: as §1
[21] = system: Puccinia recondita; experiment: Fungicidal activity against Puccinia recondita infected first leaf stage of wheat plant at 250 mg/l applied as spray after 10 days under green house conditions relative to control; in short: as §1
[22] = system: Phytophthora infestans; experiment: Fungicidal activity against Phytophthora infestans infected second leaf-stage of tomato plant at 125 mg/l applied as spray after 4 days under green house conditions relative to control
[23] = system: Phytophthora infestans; experiment: Fungicidal activity against Phytophthora infestans infected second leaf-stage of tomato plant at 250 mg/l applied as spray after 4 days under green house conditions relative to control
[24] = system: Botrytis cinerea; experiment: Fungicidal activity against Botryotinia fuckeliana infected first-leaf stage of cucumber plant at 250 mg/l applied as spray after 4 to 5 days under green house conditions relative to control; in short: as §5
[25] = system: Rhizoctonia solani; experiment: Fungicidal activity against Rhizoctonia solani infected in third leaf stage of rice plant at 125 mg/l applied as spray after 5 days under green house conditions relative to control; in short: as §2
[26] = system: Rhizoctonia solani; experiment: Fungicidal activity against Rhizoctonia solani infected in third leaf stage of rice plant at 250 mg/l applied as spray after 5 days under green house conditions relative to control; in short: as §2
[27] = system: Pyricularia grisea; experiment: Fungicidal activity against Magnaporthe grisea infected second leaf stage of rice plant at 125 mg/l applied as spray after 5 days under green house conditions relative to control; in short: as §3
[28] = system: Pyricularia grisea; experiment: Fungicidal activity against Magnaporthe grisea infected second leaf stage of rice plant at 250 mg/l applied as spray after 5 days under green house conditions relative to control; in short: as §3
[29] = system: Blumeria graminis; experiment: Fungicidal activity against Blumeria graminis infected first-leaf stage of barley plant at 125 mg/l applied as spray under green house conditions relative to control
[30] = system: Blumeria graminis; experiment: Fungicidal activity against Blumeria graminis infected first-leaf stage of barley plant at 250 mg/l applied as spray under green house conditions relative to control; in short: as §4

| SMILES | Activity [1] [%] | Activity [2] [%] | Activity [3] [%] | Activity [4] [%] | Activity [5] [%] | Activity [6] [%] | Activity [7] [%] | Activity [8] [%] | Activity [9] [%] | Activity [10] [%] | Activity [11] [%] | Activity [12] [%] | other results |
| --- | --- | --- | --- | --- | --- | --- | --- | --- | --- | --- | --- | --- | --- |
| CC(C)=CC(=O)C[C@H](C)C1=CCC(C)=CC1 [TURMERONE] | 0 | 0 | 0 | 0 | 0 | 0 | 0 | 0 | 0 | 0 | 0 | – | – |
| CC1(C)C2CCC1(C)C(O)C2 (stereo not drawn) [BORNEOL] | 0 | 0 | 0 | 0 | 0 | 0 | 0 | 0 | 0 | 0 | 0 | 0 | – |
| C=C1CCC2(C(C)C)CC12 (stereo not drawn) [SABINENE] | 0 | 0 | 0 | 0 | 0 | 0 | 0 | 0 | 0 | 0 | 0 | 0 | – |
| N#Cc1c(Cl)c(Cl)c(Cl)c(C#N)c1Cl [CHLOROTHALONIL] | – | – | – | – | – | – | – | – | – | – | – | – | Activity [13]: 0%; Activity [14]: 0%; Activity [15]: 95%; Activity [16]: 0%; Activity [17]: 0%; Activity [18]: 0% |
| CC12CCC(CC1)C(C)(C)O2 [EUCALYPTOL] | 0 | 0 | 0 | 0 | 0 | 0 | 0 | 0 | 0 | 0 | 0 | 0 | – |
| COc1cc(/C=C/C(=O)CC(=O)/C=C/c2ccc(O)c(OC)c2)ccc1O [CURCUMIN] | 0 | 100 | 100 | 100 | 100 | 40 | 70 | 85 | 63 | 0 | 0 | 0 | Activity [19]: 0%; Activity [20]: 63%; Activity [21]: 76%; Activity [22]: 57%; Activity [23]: 85%; Activity [24]: 15%; Activity [25]: 26%; Activity [26]: 45%; Activity [27]: 0%; Activity [28]: 0%; Activity [29]: 0%; Activity [30]: 0% |
| CN(C)S(=O)(=O)N(SC(F)(Cl)Cl)c1ccccc1 [DICHLOFLUANID] | – | – | – | – | – | – | – | – | – | – | – | – | Activity [13]: 92%; Activity [14]: 0%; Activity [15]: 0%; Activity [16]: 0%; Activity [17]: 0%; Activity [18]: 0% |
